Test results reported in ChEMBL document CHEMBL1144492, “Novel T-type calcium channel blockers: dioxoquinazoline carboxamide derivatives” (Bioorg Med Chem, 2007).
Calls of active or inactive are those of the source. The calls are words filed in the database; no cut-off is given here.

molecular target: T1, Voltage-dependent T-type calcium channel subunit alpha-1G (Homo sapiens, UniProt O43497); test: Inhibition of T-type calcium channel Cav3.1 with alpha-1G subunit by patch clamp assay; conditions: not given
T1 sequence (O43497 whole entry): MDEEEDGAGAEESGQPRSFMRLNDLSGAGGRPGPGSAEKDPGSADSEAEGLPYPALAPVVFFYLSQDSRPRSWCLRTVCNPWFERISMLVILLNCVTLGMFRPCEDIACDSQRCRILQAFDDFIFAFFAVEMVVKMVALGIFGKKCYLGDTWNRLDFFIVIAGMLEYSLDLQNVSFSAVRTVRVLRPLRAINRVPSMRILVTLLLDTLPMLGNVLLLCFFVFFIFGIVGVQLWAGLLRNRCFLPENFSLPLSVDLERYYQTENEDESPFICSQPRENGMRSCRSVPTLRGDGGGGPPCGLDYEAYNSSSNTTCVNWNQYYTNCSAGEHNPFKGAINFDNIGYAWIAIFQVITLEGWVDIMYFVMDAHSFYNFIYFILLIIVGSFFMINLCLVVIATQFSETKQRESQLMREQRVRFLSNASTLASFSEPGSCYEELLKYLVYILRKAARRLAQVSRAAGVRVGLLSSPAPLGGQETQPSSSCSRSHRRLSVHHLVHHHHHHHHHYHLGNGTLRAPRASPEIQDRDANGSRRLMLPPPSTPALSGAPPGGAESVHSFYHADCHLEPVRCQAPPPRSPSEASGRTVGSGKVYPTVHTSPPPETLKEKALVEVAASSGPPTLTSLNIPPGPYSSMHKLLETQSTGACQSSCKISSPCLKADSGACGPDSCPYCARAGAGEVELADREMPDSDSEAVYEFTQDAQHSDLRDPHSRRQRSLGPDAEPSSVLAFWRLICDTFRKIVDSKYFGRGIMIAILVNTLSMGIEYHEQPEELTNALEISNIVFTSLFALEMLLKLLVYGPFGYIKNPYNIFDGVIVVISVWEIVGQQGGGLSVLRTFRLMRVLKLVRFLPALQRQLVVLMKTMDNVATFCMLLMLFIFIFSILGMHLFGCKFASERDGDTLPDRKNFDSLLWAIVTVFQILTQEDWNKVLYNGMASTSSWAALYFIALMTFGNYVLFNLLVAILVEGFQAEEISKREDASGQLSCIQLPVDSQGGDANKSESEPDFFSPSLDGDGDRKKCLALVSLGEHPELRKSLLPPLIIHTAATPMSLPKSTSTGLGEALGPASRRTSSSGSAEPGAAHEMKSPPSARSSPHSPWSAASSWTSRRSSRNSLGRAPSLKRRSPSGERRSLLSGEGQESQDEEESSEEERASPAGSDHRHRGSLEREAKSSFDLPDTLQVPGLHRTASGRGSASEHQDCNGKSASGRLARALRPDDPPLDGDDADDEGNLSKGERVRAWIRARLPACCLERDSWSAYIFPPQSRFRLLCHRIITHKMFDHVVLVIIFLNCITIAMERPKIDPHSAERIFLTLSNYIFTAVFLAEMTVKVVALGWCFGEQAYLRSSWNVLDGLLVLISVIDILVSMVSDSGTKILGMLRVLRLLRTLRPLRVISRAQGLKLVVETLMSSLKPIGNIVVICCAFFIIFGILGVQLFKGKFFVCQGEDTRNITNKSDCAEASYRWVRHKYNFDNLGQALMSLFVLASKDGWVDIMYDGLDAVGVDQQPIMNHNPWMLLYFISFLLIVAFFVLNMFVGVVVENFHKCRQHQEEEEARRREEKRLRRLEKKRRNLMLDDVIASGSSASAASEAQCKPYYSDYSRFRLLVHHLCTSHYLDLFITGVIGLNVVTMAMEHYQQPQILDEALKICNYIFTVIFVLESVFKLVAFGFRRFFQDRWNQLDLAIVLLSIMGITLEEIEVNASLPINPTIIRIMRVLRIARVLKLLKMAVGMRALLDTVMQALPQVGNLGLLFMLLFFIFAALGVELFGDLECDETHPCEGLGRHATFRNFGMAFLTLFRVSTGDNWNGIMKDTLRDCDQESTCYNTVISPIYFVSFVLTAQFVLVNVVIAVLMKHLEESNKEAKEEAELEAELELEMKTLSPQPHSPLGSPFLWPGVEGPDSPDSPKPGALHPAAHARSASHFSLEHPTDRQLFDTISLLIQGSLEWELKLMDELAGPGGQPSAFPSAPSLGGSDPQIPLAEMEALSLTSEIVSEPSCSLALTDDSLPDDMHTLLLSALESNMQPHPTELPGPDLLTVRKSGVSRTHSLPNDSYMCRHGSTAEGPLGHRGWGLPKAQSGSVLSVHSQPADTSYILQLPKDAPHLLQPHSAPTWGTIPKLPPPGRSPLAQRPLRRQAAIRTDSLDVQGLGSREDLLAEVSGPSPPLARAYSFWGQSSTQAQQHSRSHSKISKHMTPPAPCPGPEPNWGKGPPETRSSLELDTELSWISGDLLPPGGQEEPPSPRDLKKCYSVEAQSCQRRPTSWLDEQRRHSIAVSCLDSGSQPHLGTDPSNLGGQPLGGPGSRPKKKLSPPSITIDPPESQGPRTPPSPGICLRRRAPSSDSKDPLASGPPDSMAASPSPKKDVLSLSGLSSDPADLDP

SMILES | IC50
O=C(NCCN1CCCCC1)c1ccc2c(=O)n(Cc3ccc(F)cc3)c(=O)[nH]c2c1 | 9.23 µM
CCC1CCCCN1CCCNC(=O)c1ccc2c(=O)n(Cc3ccc(F)cc3)c(=O)[nH]c2c1 (centres undefined) | 3.31 µM
O=C(NCCN1CCCC1)c1ccc2c(=O)n(Cc3ccc(Cl)cc3)c(=O)[nH]c2c1 | 2.46 µM
CC1CCCCN1CCCNC(=O)c1ccc2c(=O)n(Cc3ccc(F)cc3)c(=O)[nH]c2c1 (centres undefined) | 4.63 µM
CCC1CCCCN1CCNC(=O)c1ccc2c(=O)n(Cc3ccc(Cl)cc3)c(=O)[nH]c2c1 (centres undefined) | 3.38 µM
CCC1CCCCN1CCCNC(=O)c1ccc2c(=O)n(Cc3ccc(Cl)cc3)c(=S)[nH]c2c1 (centres undefined) | 0.1 µM
CC1CCCCN1CCCNC(=O)c1ccc2c(=O)n(Cc3ccc(Cl)cc3)c(=O)[nH]c2c1 (centres undefined) | 3.72 µM
CCC1CCCCN1CCCNC(=O)c1ccc2c(=O)n(Cc3ccccc3Cl)c(=O)[nH]c2c1 (centres undefined) | 2.79 µM
CCC1CCCCN1CCNC(=O)c1ccc2c(=O)n(Cc3ccc(F)cc3)c(=O)[nH]c2c1 (centres undefined) | 7.98 µM
O=C(NCCN1CCCC1)c1ccc2c(=O)n(C3CCCCC3)c(=O)[nH]c2c1 | 7.96 µM
CCC1CCCCN1CCCNC(=O)c1ccc2c(=O)n(Cc3ccc(Cl)cc3)c(=O)[nH]c2c1 (centres undefined) | 1.52 µM
O=C(NCCCN1CCCCC1)c1ccc2c(=O)n(Cc3ccc(Cl)cc3)c(=O)[nH]c2c1 | 1.95 µM
O=C(NCCN1CCCCC1)c1ccc2c(=O)n(Cc3ccc(Cl)cc3)c(=O)[nH]c2c1 | 2.08 µM
O=C(NCCN1CCCCC1)c1ccc2c(=O)n(Cc3cccc(F)c3)c(=O)[nH]c2c1 | 16.9 µM
CCC1CCCCN1CCNC(=O)c1ccc2c(=O)n(Cc3ccc(OC)cc3)c(=O)[nH]c2c1 (centres undefined) | 5.97 µM

molecular target: T1, Voltage-dependent T-type calcium channel subunit alpha-1G; test: Inhibition of T-type calcium channel Cav3.1 with alpha-1G subunit expressed in HEK293 cells at 100 uM by FDSS6000 assay; type: cell-based; conditions: 10 uM, in the assay text read “at 10 uM” for “at 100 uM”
Outline: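 HEK293 cells stably expressing α1G plus Kir2.1, grown in DMEM/10% FBS with geneticin and puromycin, plated at 4 × 10^4 cells/well and used next day. Loaded 60 min at room temperature with 5 µM fluo3/AM in Hepes-buffered saline, pH 7.4. Channels opened by depolarization with 70 mM KCl in buffer containing 10 mM CaCl2. Rise in intracellular Ca2+ read by fluorescence on FDSS6000.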

SMILES | inhibition
O=C(NCCCN1CCOCC1)c1ccc2c(=O)n(Cc3ccc(Cl)cc3)c(=O)[nH]c2c1 | 9.7%
O=C(NCCCN1CCCC1)c1ccc2c(=O)n(Cc3ccccc3Cl)c(=O)[nH]c2c1 | 6.2%

same assay, conditions: 100 uM

SMILES | inhibition | Activity
O=C(NCCCN1CCOCC1)c1ccc2c(=O)n(C3CCCCC3)c(=O)[nH]c2c1 | 36.3% | –
O=C(NCCCN1CCCC1)c1ccc2c(=O)n(Cc3cccc(F)c3)c(=O)[nH]c2c1 | 9.8% | –
O=C(NCCN1CCCCC1)c1ccc2c(=O)n(Cc3ccc(F)cc3)c(=O)[nH]c2c1 | 65% | –
CC1CCCCN1CCCNC(=O)c1ccc2c(=O)n(Cc3cccc(F)c3)c(=O)[nH]c2c1 (centres undefined) | 47.8% | –
CCCn1c(=O)[nH]c2cc(C(=O)NCCN3CCCC3)ccc2c1=O | 6.7% | –
CCCn1c(=O)[nH]c2cc(C(=O)NCCCN3CCOCC3)ccc2c1=O | 9.2% | –
O=C(NCCN1CCOCC1)c1ccc2c(=O)n(-c3cccc(F)c3)c(=O)[nH]c2c1 | 3.8% | –
CC1CCCCN1CCCNC(=O)c1ccc2c(=O)n(Cc3ccccc3F)c(=O)[nH]c2c1 (centres undefined) | 13.9% | –
CN1CCN(CCCNC(=O)c2ccc3c(=O)n(C)c(=O)[nH]c3c2)CC1 | 3.4% | –
O=C(NCCN1CCCCC1)c1ccc2c(=O)n(-c3ccccc3F)c(=O)[nH]c2c1 | 7.2% | –
O=C(NCCN1CCCCC1)c1ccc2c(=O)n(-c3ccc(F)cc3)c(=O)[nH]c2c1 | 12.5% | –
CN1CCN(CCCNC(=O)c2ccc3c(=O)n(Cc4ccccc4F)c(=O)[nH]c3c2)CC1 | 7.3% | –
O=C(NCCCN1CCOCC1)c1ccc2c(=O)n(Cc3ccc(F)cc3)c(=O)[nH]c2c1 | – | inactive
CN1CCN(CCCNC(=O)c2ccc3c(=O)n(Cc4cccc(F)c4)c(=O)[nH]c3c2)CC1 | 8.3% | –
CCC1CCCCN1CCCNC(=O)c1ccc2c(=O)n(Cc3ccc(F)cc3)c(=O)[nH]c2c1 (centres undefined) | 68.3% | –
Cn1c(=O)[nH]c2cc(C(=O)NCCN3CCCC3)ccc2c1=O | – | inactive
COc1ccc(-n2c(=O)[nH]c3cc(C(=O)NCCCN4CCCCC4C)ccc3c2=O)cc1 (centres undefined) | 1.5% | –
O=C(NCCN1CCCC1)c1ccc2c(=O)n(Cc3ccccc3F)c(=O)[nH]c2c1 | 24.9% | –
CC1CCCCN1CCCNC(=O)c1ccc2c(=O)n(Cc3ccc(F)cc3)c(=O)[nH]c2c1 (centres undefined) | 56.6% | –
O=C(NCCCN1CCOCC1)c1ccc2c(=O)n(-c3ccc(F)cc3)c(=O)[nH]c2c1 | 9.2% | –
CN1CCN(CCCNC(=O)c2ccc3c(=O)n(-c4ccccc4F)c(=O)[nH]c3c2)CC1 | 2.4% | –

SMILES | inhibition | Activity
CC1CCCCN1CCCNC(=O)c1ccc2c(=O)n(C3CCCCC3)c(=O)[nH]c2c1 (centres undefined) | 48.3% | –
CCCn1c(=O)[nH]c2cc(C(=O)NCCN3CCOCC3)ccc2c1=O | – | inactive
O=C(NCCN1CCOCC1)c1ccc2c(=O)n(-c3ccc(F)cc3)c(=O)[nH]c2c1 | – | inactive
O=C(NCCN1CCCCC1)c1ccc2c(=O)n(-c3cccc(F)c3)c(=O)[nH]c2c1 | 3.4% | –
COc1cccc(Cn2c(=O)[nH]c3cc(C(=O)NCCCN4CCCCC4C)ccc3c2=O)c1 (centres undefined) | 36.9% | –
O=C(NCCN1CCCCC1)c1ccc2c(=O)n(C3CCCCC3)c(=O)[nH]c2c1 | 52.2% | –
CCCn1c(=O)[nH]c2cc(C(=O)NCCCN3CCCCC3C)ccc2c1=O (centres undefined) | 12.5% | –
COc1ccc(Cn2c(=O)[nH]c3cc(C(=O)NCCCN4CCCCC4C)ccc3c2=O)cc1 (centres undefined) | 42.3% | –
O=C(NCCCN1CCCC1)c1ccc2c(=O)n(Cc3ccc(F)cc3)c(=O)[nH]c2c1 | 34.2% | –
COc1cccc(-n2c(=O)[nH]c3cc(C(=O)NCCCN4CCCCC4C)ccc3c2=O)c1 (centres undefined) | 12.3% | –
COc1ccc(Cn2c(=O)[nH]c3cc(C(=O)NCCN4CCOCC4)ccc3c2=O)cc1 | – | inactive
O=C(NCCN1CCCC1)c1ccc2c(=O)n(Cc3ccc(F)cc3)c(=O)[nH]c2c1 | 47.2% | –
COc1ccc(-n2c(=O)[nH]c3cc(C(=O)NCCCN4CCCC4)ccc3c2=O)cc1 | – | inactive
COc1ccc(-n2c(=O)[nH]c3cc(C(=O)NCCCN4CCN(C)CC4)ccc3c2=O)cc1 | – | inactive
COc1cccc(Cn2c(=O)[nH]c3cc(C(=O)NCCCN4CCCC4)ccc3c2=O)c1 | 13.2% | –
CCCn1c(=O)[nH]c2cc(C(=O)NCCN3CCCCC3)ccc2c1=O | 18% | –
COc1ccccc1Cn1c(=O)[nH]c2cc(C(=O)NCCCN3CCCCC3C)ccc2c1=O (centres undefined) | 12.7% | –
COc1cccc(Cn2c(=O)[nH]c3cc(C(=O)NCCCN4CCN(C)CC4)ccc3c2=O)c1 | 20.1% | –
COc1cccc(Cn2c(=O)[nH]c3cc(C(=O)NCCN4CCCCC4)ccc3c2=O)c1 | 62.9% | –
COc1ccc(Cn2c(=O)[nH]c3cc(C(=O)NCCCN4CCCC4)ccc3c2=O)cc1 | 26.8% | –
O=C(NCCN1CCCC1)c1ccc2c(=O)n(C3CCCCC3)c(=O)[nH]c2c1 | 57.7% | –

SMILES | inhibition | Activity
COc1cccc(-n2c(=O)[nH]c3cc(C(=O)NCCN4CCCC4)ccc3c2=O)c1 | 13.1% | –
COc1ccccc1-n1c(=O)[nH]c2cc(C(=O)NCCCN3CCCC3)ccc2c1=O | 1.5% | –
CCCn1c(=O)[nH]c2cc(C(=O)NCCCN3CCN(C)CC3)ccc2c1=O | – | inactive
O=C(NCCCN1CCOCC1)c1ccc2c(=O)n(-c3ccccc3F)c(=O)[nH]c2c1 | 2.8% | –
COc1cccc(Cn2c(=O)[nH]c3cc(C(=O)NCCN4CCCC4)ccc3c2=O)c1 | 27.8% | –
O=C(NCCN1CCCC1)c1ccc2c(=O)n(-c3cccc(F)c3)c(=O)[nH]c2c1 | 4.3% | –
COc1ccc(Cn2c(=O)[nH]c3cc(C(=O)NCCCN4CCOCC4)ccc3c2=O)cc1 | 36% | –
Cn1c(=O)[nH]c2cc(C(=O)NCCN3CCCCC3)ccc2c1=O | 17.6% | –
COc1ccc(Cn2c(=O)[nH]c3cc(C(=O)NCCN4CCCC4)ccc3c2=O)cc1 | 39.4% | –
COc1cccc(-n2c(=O)[nH]c3cc(C(=O)NCCN4CCCCC4)ccc3c2=O)c1 | – | inactive
O=C(NCCCN1CCOCC1)c1ccc2c(=O)n(-c3cccc(F)c3)c(=O)[nH]c2c1 | 15.1% | –
O=C(NCCCN1CCCC1)c1ccc2c(=O)n(-c3cccc(F)c3)c(=O)[nH]c2c1 | – | inactive
O=C(NCCN1CCCCC1)c1ccc2c(=O)n(Cc3cccc(F)c3)c(=O)[nH]c2c1 | 64.6% | –
COc1ccc(-n2c(=O)[nH]c3cc(C(=O)NCCN4CCCC4)ccc3c2=O)cc1 | 10.5% | –
COc1cccc(Cn2c(=O)[nH]c3cc(C(=O)NCCCN4CCOCC4)ccc3c2=O)c1 | 28.9% | –
O=C(NCCN1CCCC1)c1ccc2c(=O)n(-c3ccccc3F)c(=O)[nH]c2c1 | 6.5% | –
CC1CCCCN1CCCNC(=O)c1ccc2c(=O)n(-c3cccc(F)c3)c(=O)[nH]c2c1 (centres undefined) | – | inactive
COc1cccc(-n2c(=O)[nH]c3cc(C(=O)NCCCN4CCCC4)ccc3c2=O)c1 | – | inactive
CN1CCN(CCCNC(=O)c2ccc3c(=O)n(Cc4ccc(F)cc4)c(=O)[nH]c3c2)CC1 | 25.5% | –
CC1CCCCN1CCCNC(=O)c1ccc2c(=O)n(C)c(=O)[nH]c2c1 (centres undefined) | 8.5% | –
